Assay outcomes (PubChem BioAssay)
HSF1 activator = increases HSF-1 driven luciferase reporter signal. NIH3T3-HGL HSF-1 luciferase reporter, MG132, 8 h; 100% = twice DMSO control signal. activation, % at 9 µM. 1.7% of 300,000 active. AID 504408;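 active = mean replicate activation of at least 50% with a set share of replicates each reaching 50%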;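 note: 0% = median of the neutral control wells and 100% = twice that signal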
ALR inh = inhibitors of human sulfhydryl oxidase ALR | P55789 | purified ALR, DTT oxidation, H2O2 HRP-luminol luminescence | inhibition, % (concentration not given with the values) | 3.8% of 290,000 active | AID 485317;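 active = mean replicate inhibition above about 79%, with every replicate also reaching it, limit read from the data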
Target sequence (P55789 whole entry, looked up): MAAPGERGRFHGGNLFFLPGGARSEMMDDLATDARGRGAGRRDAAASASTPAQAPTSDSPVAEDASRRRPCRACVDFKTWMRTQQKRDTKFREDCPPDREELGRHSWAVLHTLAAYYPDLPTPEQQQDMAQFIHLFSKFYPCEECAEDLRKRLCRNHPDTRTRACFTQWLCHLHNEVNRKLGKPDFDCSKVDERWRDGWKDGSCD
HSF1 inh = HSF1 inhibition; NIH3T3-HGL HSE-luciferase, MG132-induced, luminescence 8 h; active compounds read low; 0.77% of 300,000 active; activity change, negative = inhibition, % at 7.5 µM (by protocol); AID 2098;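 active = more than half of replicate wells show activity change below -50%, luminescence cut by over half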;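 note: luciferase reports HSF-1 transcriptional activity via heat shock element; 0% = median of DMSO wells and -100% = zero luminescence signal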
AI-2 QS mod = Vibrio harveyi AI-2 quorum sensing modulation; Vibrio harveyi JMH597 AI-2 luminescence/OD600 ratio, 9 h; active compounds read low; strain lacks LuxN and CqsS sensors; 0 = neutral-control median; activity change, % at 7.5 µM; 0.4% of 300,000 active; AID 2094; in the data active = activity change below about -75%, passing the limit was not always enough;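 note: luminescence divided by OD600 gain over 9 h not by final OD600 alone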
PHOSPHO1 block = blocks human PHOSPHO1 phosphatase activity. AID 1565. recombinant PHOSPHO1, absorbance phosphatase assay. 1.1% of 290,000 active. inhibition, % at 13.3 µM; in the data active = inhibition above about 60%
Target sequence (Q8TCT1 whole entry, looked up): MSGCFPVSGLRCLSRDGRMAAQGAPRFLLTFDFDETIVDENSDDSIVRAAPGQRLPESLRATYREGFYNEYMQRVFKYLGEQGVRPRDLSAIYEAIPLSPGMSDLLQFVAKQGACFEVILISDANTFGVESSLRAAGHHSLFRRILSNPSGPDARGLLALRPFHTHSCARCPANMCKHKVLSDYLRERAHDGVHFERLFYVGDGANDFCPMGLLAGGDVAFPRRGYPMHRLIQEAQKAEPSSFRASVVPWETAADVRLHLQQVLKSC
core dimer inh = blocks dimerization of HCV core protein; TR-FRET GST/Flag-core106 dimerization, 1536-well; inhibition, % at 5 µM; 0.33% of 300,000 active;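 active = inhibition above the mean of all tested compounds plus 3 SD, set per screening campaign, cut at about 45% in these data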
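Assay system: tagged HCV core106 pair (GST and Flag); medium: KF-containing HEPES buffer, pH 7.45, DTT, CHAPS, BSA; also added: Eu donor and XL665 acceptor anti-tag antibodies; dosing: 5 µM single dose; timing: compound-protein-antibody incubation 4 h at 22.5 °C; signal: TR-FRET 671 and 617 nm emission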
Numbers without * were called inactive. The list is not random: actives were taken first. Their share in the collection is about 6.8%.

Results for Cn1cc(Cl)c(C(=O)NNC(=S)NCc2ccco2)n1 ?
HSF1 activator: 21; ALR inh: 14; HSF1 inh: -2; AI-2 QS mod: 45; PHOSPHO1 block: -143; core dimer inh: 3

Results for COc1cccc2c1C(=O)c1c(O)c3c(c(O)c1C2=O)C[C@](O)(C(C)=O)C[C@H]3O[C@@H]1C[C@@H](N)[C@@H](O)[C@@H](C)O1 ?
HSF1 activator: -63; ALR inh: -3; HSF1 inh: -67*; AI-2 QS mod: -2; core dimer inh: -17

How did COc1ccccc1N(CC(=O)NCC1CCCO1)C(=O)CNS(=O)(=O)c1ccc(Cl)cc1 (stereo not drawn) do in these assays?
HSF1 activator: 7; ALR inh: -9; HSF1 inh: -2; AI-2 QS mod: -13; PHOSPHO1 block: 38; core dimer inh: -4

How did CSc1nc(-c2ccccc2)nc2c1COC(C)(C)C2 do in these assays?
HSF1 activator: -14; ALR inh: -1; HSF1 inh: -7; AI-2 QS mod: 23; PHOSPHO1 block: 10; core dimer inh: -12

How did CNC(=O)c1ccc(Nc2nnc(-c3ccc(O)cc3)c3ccccc23)cc1 do in these assays?
HSF1 activator: 4; ALR inh: 30; HSF1 inh: 0; AI-2 QS mod: 19; core dimer inh: 1

What do the screens show for `Cc1cc(C)n2nc(-c3cccc(Br)c3)cc2n1`?
HSF1 activator: 29; ALR inh: -3; HSF1 inh: 11; AI-2 QS mod: 7; PHOSPHO1 block: 44; core dimer inh: 6

What do the screens show for `Cc1ccc(O)c(Sc2cc(C)ccc2O)c1`?
HSF1 activator: 30; ALR inh: 99*; HSF1 inh: 17; AI-2 QS mod: 1; PHOSPHO1 block: -10; core dimer inh: 1

How did O=[N+]([O-])c1cc(NS(=O)(=O)c2ccc(Cl)nc2)ccc1Cl do in these assays?
HSF1 activator: 4; ALR inh: 1; HSF1 inh: 2; AI-2 QS mod: -1; core dimer inh: 2

What do the screens show for `Cc1ccc(NC(=S)Nc2ccc3[nH]c(=O)[nH]c3c2)cc1`?
HSF1 activator: 0; ALR inh: 99*; HSF1 inh: 4; AI-2 QS mod: 10; PHOSPHO1 block: -27; core dimer inh: -6

How did Cc1cc(Cl)ccc1OCCCC(=O)OCC(=O)c1c(N)n(C)c(=O)n(C)c1=O do in these assays?
HSF1 activator: 5; ALR inh: -2; HSF1 inh: 10; AI-2 QS mod: 17; PHOSPHO1 block: 2; core dimer inh: 1

Results for COc1ccc(C2=CC(=O)CC(c3ccc(F)cc3)C2)cn1 (stereo not drawn) ?
HSF1 activator: 61*; HSF1 inh: 29; AI-2 QS mod: -4; core dimer inh: 12

How did O=C(NCCOc1ccccc1F)C1CCC(=O)N(CCc2cccc(F)c2)C1 (stereo not drawn) do in these assays?
HSF1 activator: -2; ALR inh: -1; HSF1 inh: 0; AI-2 QS mod: -5; PHOSPHO1 block: 7; core dimer inh: -3

How did CCOc1ncccc1C(=O)Oc1ccc2c(c1)OCO2 do in these assays?
HSF1 activator: -13; ALR inh: -15; HSF1 inh: -6; AI-2 QS mod: -1; PHOSPHO1 block: -51; core dimer inh: -5

What do the screens show for `O=c1c2ccccc2nnn1COc1ccc(Cl)cc1Br`?
HSF1 activator: 56*; HSF1 inh: 40; AI-2 QS mod: 25; PHOSPHO1 block: 7; core dimer inh: 3

Results for Cc1ccc(Cn2ccc(O)c(Cc3ccccc3)c2=O)cc1 ?
HSF1 activator: -17; ALR inh: 5; HSF1 inh: 1; AI-2 QS mod: 6; PHOSPHO1 block: 15; core dimer inh: 2

What do the screens show for `Cc1c(C)n(CC(O)CN2C(=O)c3ccccc3S2(=O)=O)c2ccccc12` (stereo not drawn)?
HSF1 activator: 20; ALR inh: 24; HSF1 inh: 10; AI-2 QS mod: 7; PHOSPHO1 block: -43; core dimer inh: 0

What do the screens show for `Cc1ccc(-c2nc(CS(=O)CC(=O)NC3CCCC(C)C3C)c(C)o2)cc1` (stereo not drawn)?
HSF1 activator: 3; ALR inh: 99*; HSF1 inh: 2; AI-2 QS mod: 32; PHOSPHO1 block: 10; core dimer inh: 6

How did Cc1ccc(C)c(SCC(=O)N(C)CC(=O)Nc2ccc(N3CCOCC3)cc2)c1 do in these assays?
HSF1 activator: -29; ALR inh: 98*; HSF1 inh: -9; AI-2 QS mod: -6; core dimer inh: 7

What do the screens show for `N#CC1=C(N)SC(N)=C(C#N)C1c1ccnc2ccccc12`?
HSF1 activator: 5; ALR inh: -25; HSF1 inh: 3; AI-2 QS mod: 22; PHOSPHO1 block: 76*; core dimer inh: 35

How did COc1ccc(-c2oc3c(CC=C(C)C)c(O[C@@H]4O[C@H](CO)[C@@H](O)[C@H](O)[C@H]4O)cc(O)c3c(=O)c2O[C@@H]2O[C@@H](C)[C@H](O)[C@@H](O)[C@H]2O)cc1 do in these assays?
HSF1 activator: -17; ALR inh: 17; HSF1 inh: -1; AI-2 QS mod: 17; PHOSPHO1 block: -8; core dimer inh: 8

How did COc1cc(NC2c3ccccc3C(=O)N2c2ccc(C)cn2)cc(OC)c1OC (stereo not drawn) do in these assays?
HSF1 activator: 24; ALR inh: 9; HSF1 inh: 17; AI-2 QS mod: 43; PHOSPHO1 block: 2; core dimer inh: 21

How did COc1cc(/C=C2/C(=O)N(c3ccc(C(=O)O)cc3)N=C2C)cc(OC)c1O do in these assays?
HSF1 activator: -4; ALR inh: 93*; HSF1 inh: -3; AI-2 QS mod: 16; PHOSPHO1 block: 24

How did COc1cccc(N2CCN(C(=O)CCC(=O)N3CCOc4ccc(C)cc43)CC2)c1 do in these assays?
HSF1 activator: -19; ALR inh: 89*; HSF1 inh: -3; AI-2 QS mod: 24; PHOSPHO1 block: 18; core dimer inh: -10

Results for COC(=O)c1ccc(NC(=S)NNC(=O)c2ccccc2)cc1 ?
HSF1 activator: 35; ALR inh: 92*; HSF1 inh: 7; AI-2 QS mod: 84; PHOSPHO1 block: -39; core dimer inh: 2

How did CCOC(=O)CC1COCCN1Cc1cn[nH]c1-c1cc(OC)c(OC)c(OC)c1 (stereo not drawn) do in these assays?
HSF1 activator: 14; HSF1 inh: 10; AI-2 QS mod: 1; PHOSPHO1 block: 41; core dimer inh: 1

How did CCOC(=O)c1c(C)n(-c2ccc(C)cc2)c2c(CC(C)=O)c(Br)c(OC)c(O)c12 do in these assays?
HSF1 activator: 65*; ALR inh: -2; HSF1 inh: 36; AI-2 QS mod: 22; PHOSPHO1 block: 16; core dimer inh: 6

How did CCCCC(=O)Nc1ccc(C(=O)NCCc2ccccc2)cc1 do in these assays?
HSF1 activator: 26; ALR inh: 1; HSF1 inh: 2; AI-2 QS mod: 6; PHOSPHO1 block: -2; core dimer inh: 7

Results for c1ccc(CCc2nc(-c3cccnc3)no2)cc1 ?
HSF1 activator: 15; ALR inh: -3; HSF1 inh: 0; AI-2 QS mod: -93*; PHOSPHO1 block: -6; core dimer inh: -7
